# Bioassay records: PubChem, Sanford-Burnham Center for Chemical Genomics
# Hits are enriched below; roughly 1.7% of the tested compounds scored in any of these assays.
# DNMT1 block – human DNMT1 methyltransferase inhibitors, primary screen, biochemical, molecular beacon, fluorescence, HinP1I cleavage, uHTS; inhibition (reported as % activation of signal), % at 10 µM; DNA (cytosine-5)-methyltransferase 1 (Homo sapiens), P26358; AID 588458, 2011; 360,000 compounds, 0.83% hits; in the data active means inhibition above about 50%
# SUMO1-SIM PPI – modulators of SUMO1 protein-protein interactions, primary screen, biochemical, uHTS; Small ubiquitin-related modifier 1 (Homo sapiens), P63165; SUMO1 binding to a labelled peptide, TR-FRET, 1 h; inhibition, % at 20 µM; 360,000 compounds, 0.33% hits; AID 602429, 2012; in the data active means inhibition above about 37%
# Target sequence (P63165 whole entry, looked up): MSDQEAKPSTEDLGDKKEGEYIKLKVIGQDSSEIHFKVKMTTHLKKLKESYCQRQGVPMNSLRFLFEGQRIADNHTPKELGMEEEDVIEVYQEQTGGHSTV
# Scp1 inh – Scp-1 phosphatase inhibitors, primary screen, biochemical, colorimetric, uHTS; Carboxy-terminal domain RNA polymerase II polypeptide A small phosphatase 1 (Homo …; Recombinant Scp1, phosphopeptide, malachite green phosphate absorbance; inhibition, % at 20 µM; 340,000 compounds, 0.88% hits;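 active means inhibition above about 50% at 20 µM, limit read from the data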
# Target sequence (Q9GZU7 76-261 limits assumed): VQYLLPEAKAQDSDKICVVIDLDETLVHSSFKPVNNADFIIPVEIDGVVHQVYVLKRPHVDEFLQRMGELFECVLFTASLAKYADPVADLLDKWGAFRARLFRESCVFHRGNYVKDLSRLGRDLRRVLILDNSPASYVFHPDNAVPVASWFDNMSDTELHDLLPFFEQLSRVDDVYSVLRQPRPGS
#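 Test system: SCP-1 phosphatase catalytic domain, residues 76-261; measured by: colorimetric phosphate reagent with accelerator and stabiliser, absorbance at 630 nm; timing: enzyme reaction 45 min at room temperature, colour 5 min, stabilisation 30 min; also added: Phosphorylated 17-residue peptide substrate; compound dosing: one concentration, 20 µM, with 1.0% DMSO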
# STEP block – STEP phosphatase inhibitors, primary screen, biochemical, fluorescence intensity, uHTS; recombinant STEP, OMFP fluorogenic substrate; inhibition, % at 20 µM; 360,000 compounds, 0.25% hits; AID 588621, 2011;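 active means inhibition at 20 µM, scaled per plate between control wells, above about 37%, limit read from the data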
#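 Assay system: isolated STEP enzyme. Buffer or medium: pH 6.0 Bis-Tris with DTT and Tween 20. Also added: fluorogenic phosphatase substrate OMFP at 25 µM final. Dosing: 20 µM, 1% DMSO. Timing: 20 min reaction, room temperature, in the dark. Measured by: fluorescence intensity, excitation 480 nm, emission 540 nm. Evaluation: normalized % inhibition.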
# LMPTP block – LMPTP phosphatase inhibitors, primary screen, biochemical, fluorescence intensity, uHTS; Low molecular weight phosphotyrosine protein phosphatase (Homo sapiens), P24666; recombinant LMPTP-A, OMFP fluorogenic substrate; inhibition, % at 20 µM; 360,000 compounds, 0.22% hits; AID 651560, 2012;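 active means compounds that cut the enzyme signal by at least half of the control window in the single-dose screen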
# Target sequence (P24666 whole entry, looked up): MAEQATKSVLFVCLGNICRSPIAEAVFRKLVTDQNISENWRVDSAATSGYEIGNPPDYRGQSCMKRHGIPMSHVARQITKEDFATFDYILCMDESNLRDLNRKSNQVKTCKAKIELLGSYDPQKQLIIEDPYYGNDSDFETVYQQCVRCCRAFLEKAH
#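 Test system – LMPTP-A phosphatase enzyme · Quantity – 0.625 nM LMPTP-A final · Reagent – OMFP substrate, 400 µM final · Dosing – one test concentration per compound, 20 µM, with 3% DMSO overall · Timing – 50 min enzyme reaction at room temperature, protected from light · Detection – fluorescence intensity · Controls – substrate-only low control, DMSO enzyme-plus-substrate high control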
# DNMT1 interf DR – spectral interference with molecular beacon fluorescence, dose response, artefact control for DNMT1 inhibitor project, biochemical, fluorescent molecular beacon | shares compounds with DNMT1 block | spectral interference counter-screen | IC50, µM | 200 tested, under 10 active | AID 602382, 2012
# DNMT1 confirm – DNMT1 methyltransferase inhibitor retest, confirmation, biochemical, molecular beacon, fluorescence, single concentration; DNMT1 molecular beacon HinP1I cleavage; shares compounds with DNMT1 block; AID 602385, 2012; 2,300 compounds, 8% hits; inhibition, % at 10 µM;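 active means average inhibition of at least 30% in the single-concentration confirmation test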
# Beacon interf – beacon fluorescence artifact counter-screen | activation (fluorescence interference), % at 10 µM | AID 602387 | 2,300 compounds, 1% hits | shares compounds with DNMT1 block | DNMT1 molecular beacon spectral interference counterscreen, fluorescence 485/520;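 active means activation of at least 30% at 10 µM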;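 further: DNMT1 catalytic domain with a HinP1I cleavage step and a FAM/dabcyl DNA beacon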
# STEP inh conf – STEP phosphatase inhibitor hit confirmation, biochemical, fluorescence intensity, single concentration; recombinant STEP, OMFP fluorogenic substrate; 520 compounds, 32% hits; inhibition, % at 20 µM; AID 623866, 2012; shares compounds with STEP block
# A number is an active result; 0 = inactive; - = no result shown. Unless noted, how the calls were made is not given here.
SMILES,DNMT1 block,SUMO1-SIM PPI,Scp1 inh,STEP block,LMPTP block,DNMT1 confirm,Beacon interf,others
N#Cc1ccccc1OCC(=O)N1CCN(CC(=O)Nc2ccc(F)cc2)CC1,0,0,0,0,0,-,-,
CCCCN1C(=O)/C(=C/c2ccc(N(C)C)cc2)C(=O)N(Cc2ccco2)C1=O,80.0,0,0,0,0,0,0,
CCc1cc2c(cc1-c1csc(C/C(N)=N/O)n1)C(C)(C)CCC2(C)C,0,0,-,0,0,-,-,
c1ccc(N2[C@@H]3CC[C@H]2c2ccncc2C3)cc1,-,0,-,-,0,-,-,
COc1ccc(/C=N/N=C(/N)N[N+](=O)[O-])c(OC)c1,0,0,0,0,0,-,-,
NN=C1C(Cl)=C(Cl)C(Cl)=C1Cl,108.1,0,-,72.4,83.7,-,-,STEP inh conf=66.5
CN1CCC(=O)N(CCN=[N+]=[N-])CC1,0,0,0,0,0,-,-,
CCN(CC)c1ccc(/C=C2\C(=O)NC(=O)N(Cc3ccco3)C2=O)cc1,0,0,0,0,0,-,-,
COC(=O)COc1ccc(/C=C2\C(=O)NC(=S)N(c3ccc(C)cc3)C2=O)cc1OC,0,0,0,0,0,-,-,
COC(=O)C1=C(c2ccc(C(C)=O)cc2)C[C@@H]2CC[C@H]1N2C(=O)NC1Cc2ccccc2C1,0,0,0,0,0,-,-,
N/C(=N\N=C/c1ccc(-c2ccc(O)c(C(=O)O)c2)o1)N[N+](=O)[O-],87.6,0,80.0,70.9,0,96.4,0,DNMT1 interf DR=0
CN(C)C1C(=O)C(C(N)=O)=C(O)C2(O)C(=O)C3=C(O)c4c(O)cccc4C(C)(O)C3CC12 (centres undefined),0,0,0,0,0,-,-,
O=C1NC(=O)C(=Cc2ccc(-c3cc(Cl)ccc3[N+](=O)[O-])o2)C(=O)N1,78.5,0,69.3,0,0,0,0,
CN1CCCCC1Cc1ccccc1 (centres undefined),0,0,-,0,0,-,-,
CC1(C)OC(c2ccccc2)=C/C(=C/C=C2C(=O)NC(=S)NC2=O)O1,-,-,0,-,-,-,-,
C=CCNC(=O)c1c(N)n(Cc2ccco2)c2nc3ccccc3nc12,101.6,0,0,0,0,0,0,
CCCCn1c(NC(=O)c2ccc(Br)o2)c(C(=O)OCC)c2nc3ccccc3nc21,70.3,44.9,0,0,0,0,0,
N#CC(C#N)=C(N)c1cccnc1,61.7,0,0,0,0,0,0,
O=C1NC(=O)N(Cc2ccc(F)cc2)C(=O)/C1=C\C=C\c1ccco1,0,0,0,0,0,-,-,
CN1C(=O)NC(=O)/C(=C\c2ccc([N+](=O)[O-])o2)C1=O,101.1,0,53.0,44.3,0,112.3,0,DNMT1 interf DR=0
CN(C)[C@@H]1C(=O)C(C(N)=O)=C(O)[C@@]2(O)C(=O)C3=C(O)c4c(O)ccc(Cl)c4[C@@](C)(O)C3C[C@@H]12 (some centres undefined),55.7,0,0,0,0,0,0,
CCCCN1C(=O)/C(=C/C=C/c2ccco2)C(=O)NC1=S,107.3,0,73.8,0,0,0,0,DNMT1 interf DR=0
Cn1cccc1/C=C1/C(=O)NC(=S)N(Cc2ccc(F)cc2)C1=O,90.8,64.1,0,0,0,105.2,0,DNMT1 interf DR=0
O=C(Cc1ccccc1)OCCNC(=O)c1cccnc1,0,0,0,0,0,-,-,
CC(C)c1ccc(N2C(=O)NC(=O)/C(=C/C=C/c3ccco3)C2=O)cc1,85.7,0,0,0,0,0,0,
Cc1cc(C(=O)OCC(=O)Nc2ccc(F)cc2F)c(C)n1C1CC1,0,0,0,0,0,-,-,
CN1/C(=C\C=C2C(=O)NC(=S)NC2=O)C(C)(C)c2ccccc21,80.8,0,0,0,0,55.1,51.2,
O=C1NC(=O)C(=Cc2ccc(-c3ccccc3[N+](=O)[O-])o2)C(=O)N1,0,0,0,0,0,-,-,
Cc1cc(C)cc(N2C(=O)NC(=O)/C(=C\C=C\c3ccco3)C2=O)c1,74.1,0,0,0,0,0,0,
